In brackets after ≈: the same amount, converted by molar mass. Activity calls are given as the source filed them. No cut-off for these calls is given here.
Tests used:
[1] = Half life in human; type: ADME, organism-based; conditions: in vivo
[2] = target: T1, Sphingosine 1-phosphate receptor 1 (Homo sapiens, UniProt P21453); assay: Agonist activity at human S1P1 receptor by beta-arrestin recruitment assay
[3] = target: Voltage-gated inwardly rectifying potassium channel KCNH2 (Homo sapiens, UniProt Q12809); assay: Binding affinity to human ERG
[4] = target: T1, Sphingosine 1-phosphate receptor 1; assay: Agonist activity at human S1P1 receptor assessed as cAMP accumulation by HTRF assay; type: functional
Method in brief: (§1)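 S1P1 engagement measured as cyclase activity in a homogeneous time-resolved fluorescence (HTRF) assay.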

[5] = target: T1, Sphingosine 1-phosphate receptor 1; assay: Agonist activity at human S1P1 receptor assessed as cAMP accumulation by HTRF assay relative to S1P; type: functional
[6] = Oral bioavailability in Sprague-Dawley rat at 1 mg/kg; type: ADME, organism-based; conditions: in vivo
[7] = target: T2, Sphingosine 1-phosphate receptor 4 (Homo sapiens, UniProt O95977); assay: Agonist activity at human S1P4 receptor by beta-arrestin recruitment assay
T2 sequence (O95977 whole entry): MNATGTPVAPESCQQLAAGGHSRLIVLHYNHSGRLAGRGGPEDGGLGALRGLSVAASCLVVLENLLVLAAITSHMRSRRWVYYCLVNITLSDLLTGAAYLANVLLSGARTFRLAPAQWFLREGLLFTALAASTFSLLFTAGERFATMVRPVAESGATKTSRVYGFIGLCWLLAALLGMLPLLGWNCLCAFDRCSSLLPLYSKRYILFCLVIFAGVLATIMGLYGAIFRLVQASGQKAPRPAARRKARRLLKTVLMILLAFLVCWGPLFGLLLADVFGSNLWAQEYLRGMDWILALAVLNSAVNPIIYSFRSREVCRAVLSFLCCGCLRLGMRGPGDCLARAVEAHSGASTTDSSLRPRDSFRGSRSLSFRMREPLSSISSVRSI

[8] = target: Sphingosine 1-phosphate receptor 1 (Macaca mulatta, UniProt H9EUW9); assay: Agonist activity at monkey S1P1 receptor assessed as cAMP accumulation by HTRF assay; type: functional; method in brief: as §1
[9] = target: T3, Sphingosine 1-phosphate receptor 5 (Homo sapiens, UniProt Q9H228); assay: Agonist activity at human S1P5 receptor by beta-arrestin recruitment assay
[10] = target: Sphingosine-1-phosphate receptor 1 (Canis lupus familiaris) (UniProt W5VNF7); assay: Agonist activity at dog S1P1 receptor assessed as cAMP accumulation by HTRF assay relative to S1P; type: functional
[11] = AUC (0 to infinity) in Sprague-Dawley rat at 1 mg/kg, iv or at 1 mg/kg, po; type: ADME, organism-based; conditions: plasma
Rattus norvegicus [12] = species on record: Rattus norvegicus; assay: Reduction in lymphocyte count in Sprague-Dawley rat; type: functional, organism-based
Method in brief: (§2)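 A PK/PD model relating plasma drug concentration to circulating lymphocyte counts was used to derive the plasma concentration that reduces lymphocytes by 50% (LL IC50, ng/mL).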

[13] = target: Sphingosine 1-phosphate receptor 2 (Homo sapiens, UniProt O95136); assay: Agonist activity at human S1P2 receptor by beta-arrestin recruitment assay
[14] = target: Sphingosine 1-phosphate receptor 1 (Macaca mulatta) (UniProt H9EUW9); assay: Agonist activity at monkey S1P1 receptor assessed as cAMP accumulation by HTRF assay relative to S1P; type: functional
Cytochrome P450 2C9 = Cytochrome P450 2C9 (Homo sapiens, UniProt P11712); assay: Inhibition of CYP2C9 (unknown origin); type: ADME
[15] = Ratio of drug level in brain to plasma in Sprague-Dawley rat; type: ADME; conditions: read-out: BPR
Method in brief: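 Abbreviated rat CNS distribution: a single 1.0 mg/kg oral dose, with brain and plasma drug levels measured over 6 h. Brain-to-plasma ratio derived from these levels.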

[16] = target: Sphingosine 1-phosphate receptor 1 (Mus musculus, UniProt O08530); assay: Agonist activity at mouse S1P1 receptor assessed as cAMP accumulation by HTRF assay; type: functional; method in brief: as §1
[17] = target: Sphingosine 1-phosphate receptor 1 (Rattus norvegicus, UniProt P48303); assay: Agonist activity at rat S1P1 receptor assessed as cAMP accumulation by HTRF assay; type: functional; method in brief: as §1
[18] = target: T4, Sphingosine 1-phosphate receptor 4 (Homo sapiens) (UniProt O95977); assay: Agonist activity at human S1P4 receptor by beta-arrestin recruitment assay relative to S1P
T4 sequence (whole entry): T2 sequence (O95977 whole entry)

[19] = target: Sphingosine-1-phosphate receptor 1 (Canis lupus familiaris, UniProt W5VNF7); assay: Agonist activity at dog S1P1 receptor assessed as cAMP accumulation by HTRF assay; type: functional; method in brief: as §1
[20] = target: Sphingosine 1-phosphate receptor 3 (Homo sapiens, UniProt Q99500); assay: Agonist activity at human S1P3 receptor by beta-arrestin recruitment assay
[21] = Systemic clearance in Sprague-Dawley rat at 1 mg/kg, iv; type: ADME, organism-based; set-up: dose 1 mg/kg, route intravenous; conditions: in vivo
[22] = target: T3, Sphingosine 1-phosphate receptor 5; assay: Agonist activity at human S1P5 receptor by beta-arrestin recruitment assay relative to S1P
[23] = Volume of distribution at steady state in Sprague-Dawley rat at 1 mg/kg, iv; type: ADME, organism-based; set-up: dose 1 mg/kg, route intravenous; conditions: in vivo, read-out: Vdss
[24] = target: Sphingosine 1-phosphate receptor 1 (Mus musculus) (UniProt O08530); assay: Agonist activity at mouse S1P1 receptor assessed as cAMP accumulation by HTRF assay relative to S1P; type: functional
[25] = Tmax in Sprague-Dawley rat at 1 mg/kg, po; type: ADME, organism-based; set-up: dose 1 mg/kg, route oral; conditions: in vivo
[26] = target: P2Y purinoceptor (Rattus norvegicus); assay: Binding affinity to P2Y purinoceptor (rat) by [35S]dATPalphaS competitive binding assay
Rattus norvegicus [27] = species on record: Rattus norvegicus; assay: Toxicity in telemeterized rat assessed as effect on cardiovascular function; type: organism-based, Heart; conditions: in vivo
[28] = Cmax in Sprague-Dawley rat at 1 mg/kg, po; type: ADME, organism-based; set-up: dose 1 mg/kg, route oral; conditions: in vivo
[29] = target: T1, Sphingosine 1-phosphate receptor 1; assay: Agonist activity at human S1P1 receptor by beta-arrestin recruitment assay relative to S1P
[30] = Elimination half life in Sprague-Dawley rat at 1 mg/kg, po; type: ADME, organism-based; set-up: dose 1 mg/kg, route oral; conditions: in vivo, read-out: beta t1/2 (converted)
[31] = target: Sphingosine 1-phosphate receptor 1 (Rattus norvegicus) (UniProt P48303); assay: Agonist activity at rat S1P1 receptor assessed as cAMP accumulation by HTRF assay relative to S1P; type: functional
[32] = Activation of Inward rectifier potassium channel in human atrial myocytes; type: cell-based; conditions: Cardiac atrium
[33] = Solubility in water in crystal phase; type: physicochemical
[34] = Cmax rat at 1000 mg/kg, po; type: ADME, organism-based; set-up: dose 1000 mg/kg, route oral; conditions: in vivo
Cytochrome P450 3A4 = Cytochrome P450 3A4 (Homo sapiens, UniProt P08684); assay: Inhibition of CYP3A4 (unknown origin); type: ADME
[35] = Drug level in rat plasma at 1 mg/kg, po dosed for 6 consecutive days; type: ADME, organism-based; set-up: dose 1 mg/kg, route oral
Method in brief: (§3)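 Repeat-dose rat CNS distribution: 1.0 mg/kg given on six consecutive days. Plasma, brain and CSF were sampled over the 24 h after the last dose. Average concentrations in brain and plasma gave the brain-to-plasma ratio.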

[36] = Ratio of drug level in rat brain to plasma at 1 mg/kg, po dosed for 6 consecutive days; type: ADME, organism-based; set-up: dose 1 mg/kg, route oral; conditions: read-out: BPR; method in brief: as §3
[37] = Solubility in water in L-lysine adduct form; type: physicochemical
Cytochrome P450 2C19 = Cytochrome P450 2C19 (Homo sapiens, UniProt P33261); assay: Inhibition of CYP2C19 (unknown origin); type: ADME
Cytochrome P450 1A2 = Cytochrome P450 1A2 (Homo sapiens, UniProt P05177); assay: Inhibition of CYP1A2 (unknown origin); type: ADME
Mus musculus [38] = assay: Reduction of disease index score in C57Bl/6 mouse experimental autoimmune encephalomyelitis model of multiple sclerosis at 0.1 to 0.3 mg/kg dosed for 24 days; type: functional, organism-based
Method in brief: (§4)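 Female C57Bl/6 mice with EAE, a demyelinating autoimmune disease induced to model MS, given compound orally at 0.1, 0.3 or 1.0 mg/kg for 24 days alongside a vehicle group. Clinical scoring began on day 10: 0 healthy; 1 limp tail or hind-limb weakness; 2 limp tail plus limb weakness, or weakness of ≥2 limbs; 3 severe limb weakness or single-limb paralysis; 4 paralysis of ≥2 limbs; 5 death. Mean group score reported.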

[39] = Drug level in rat brain at 1 mg/kg, po dosed for 6 consecutive days; type: ADME, organism-based; set-up: dose 1 mg/kg, route oral; conditions: read-out: Drug uptake; method in brief: as §3
Mus musculus [40] = assay: Reduction of disease index score in C57Bl/6 mouse experimental autoimmune encephalomyelitis model of multiple sclerosis at 0.1 mg/kg dosed for 24 days; type: functional, organism-based; set-up: dose 0.1 mg/kg; method in brief: as §4
Mus musculus [41] = species on record: Mus musculus; assay: Reduction in lymphocyte count in mouse; type: functional, organism-based; method in brief: as §2
Mus musculus [42] = assay: Prevention of severity of disease in C57Bl/6 mouse experimental autoimmune encephalomyelitis model of multiple sclerosis at 1 mg/kg dosed for 24 days; type: functional, organism-based; set-up: dose 1 mg/kg; method in brief: as §4
Cytochrome P450 2D6 = Cytochrome P450 2D6 (Homo sapiens, UniProt P10635); assay: Inhibition of CYP2D6 (unknown origin); type: ADME

T1 sequence (P21453 whole entry): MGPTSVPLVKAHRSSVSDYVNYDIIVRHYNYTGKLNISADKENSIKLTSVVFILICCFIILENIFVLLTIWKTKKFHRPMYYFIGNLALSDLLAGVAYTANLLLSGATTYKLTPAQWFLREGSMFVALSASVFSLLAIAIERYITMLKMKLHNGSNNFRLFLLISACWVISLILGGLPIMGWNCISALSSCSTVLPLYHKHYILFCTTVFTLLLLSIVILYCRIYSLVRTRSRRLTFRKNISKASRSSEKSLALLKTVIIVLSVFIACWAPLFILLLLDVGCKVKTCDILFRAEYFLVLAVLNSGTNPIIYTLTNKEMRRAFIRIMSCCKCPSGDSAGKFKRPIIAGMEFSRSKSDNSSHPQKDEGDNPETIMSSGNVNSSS
T3 sequence (Q9H228 whole entry): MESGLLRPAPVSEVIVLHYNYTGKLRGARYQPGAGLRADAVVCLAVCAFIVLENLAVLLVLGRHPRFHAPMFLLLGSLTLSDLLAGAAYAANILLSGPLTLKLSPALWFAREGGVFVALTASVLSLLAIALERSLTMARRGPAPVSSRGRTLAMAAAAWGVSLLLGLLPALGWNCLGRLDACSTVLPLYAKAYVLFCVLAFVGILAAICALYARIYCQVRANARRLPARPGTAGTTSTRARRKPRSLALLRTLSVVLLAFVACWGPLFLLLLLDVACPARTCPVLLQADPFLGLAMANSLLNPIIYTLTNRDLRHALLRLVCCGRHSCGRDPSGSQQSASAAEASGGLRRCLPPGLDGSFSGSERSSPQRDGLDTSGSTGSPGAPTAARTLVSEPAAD
Chain of Sphingosine 1-phosphate receptor 1 (Macaca mulatta, UniProt H9EUW9) (H9EUW9 whole entry): as the sequence (P21453 whole entry) above, with P3S, H12L, I37T, K41R, S189P, I241M, E365D counted along it
Chain of Sphingosine 1-phosphate receptor 1 (Macaca mulatta) (H9EUW9 as listed by the source): as the sequence (P21453 whole entry) above, with P3S, H12L, I37T, K41R, S189P, I241M, E365D counted along it
Chain of Sphingosine 1-phosphate receptor 1 (Mus musculus) (O08530 whole entry): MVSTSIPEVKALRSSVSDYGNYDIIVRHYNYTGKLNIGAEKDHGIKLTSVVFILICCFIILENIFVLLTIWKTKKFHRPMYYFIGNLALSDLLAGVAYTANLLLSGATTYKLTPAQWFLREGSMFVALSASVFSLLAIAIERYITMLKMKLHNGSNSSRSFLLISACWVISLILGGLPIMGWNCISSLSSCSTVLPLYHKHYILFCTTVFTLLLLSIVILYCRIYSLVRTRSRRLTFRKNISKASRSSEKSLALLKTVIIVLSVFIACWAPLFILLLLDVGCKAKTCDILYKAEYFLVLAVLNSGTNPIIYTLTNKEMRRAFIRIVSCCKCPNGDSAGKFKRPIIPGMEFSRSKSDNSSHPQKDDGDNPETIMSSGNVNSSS
Chain of Sphingosine 1-phosphate receptor 1 (Mus musculus, UniProt O08530) (O08530 whole entry): as above
Chain of Cytochrome P450 2C9 (P11712 whole entry): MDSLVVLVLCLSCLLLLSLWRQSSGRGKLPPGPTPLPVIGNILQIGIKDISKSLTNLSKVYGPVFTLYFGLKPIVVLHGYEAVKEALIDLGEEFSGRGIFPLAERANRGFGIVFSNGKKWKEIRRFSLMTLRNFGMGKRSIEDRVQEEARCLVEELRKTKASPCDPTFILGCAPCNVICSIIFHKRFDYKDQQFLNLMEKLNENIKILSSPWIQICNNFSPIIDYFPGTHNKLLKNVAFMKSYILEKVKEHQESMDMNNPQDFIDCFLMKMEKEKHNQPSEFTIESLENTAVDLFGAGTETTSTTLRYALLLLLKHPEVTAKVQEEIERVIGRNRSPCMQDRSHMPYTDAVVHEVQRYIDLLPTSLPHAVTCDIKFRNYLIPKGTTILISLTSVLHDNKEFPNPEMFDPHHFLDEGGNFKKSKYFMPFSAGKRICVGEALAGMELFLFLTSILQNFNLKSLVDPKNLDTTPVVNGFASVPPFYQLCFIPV
Chain of Sphingosine 1-phosphate receptor 2 (O95136 whole entry): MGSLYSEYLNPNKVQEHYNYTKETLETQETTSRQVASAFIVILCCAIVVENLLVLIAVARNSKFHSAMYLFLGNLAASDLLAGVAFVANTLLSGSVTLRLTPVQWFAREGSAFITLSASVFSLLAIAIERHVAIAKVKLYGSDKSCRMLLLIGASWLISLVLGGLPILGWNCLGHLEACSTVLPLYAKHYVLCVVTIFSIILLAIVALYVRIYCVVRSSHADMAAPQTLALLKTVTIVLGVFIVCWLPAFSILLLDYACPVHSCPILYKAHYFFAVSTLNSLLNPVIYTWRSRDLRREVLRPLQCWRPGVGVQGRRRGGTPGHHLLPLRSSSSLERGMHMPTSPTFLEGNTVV
Chain of Sphingosine-1-phosphate receptor 1 (W5VNF7 whole entry): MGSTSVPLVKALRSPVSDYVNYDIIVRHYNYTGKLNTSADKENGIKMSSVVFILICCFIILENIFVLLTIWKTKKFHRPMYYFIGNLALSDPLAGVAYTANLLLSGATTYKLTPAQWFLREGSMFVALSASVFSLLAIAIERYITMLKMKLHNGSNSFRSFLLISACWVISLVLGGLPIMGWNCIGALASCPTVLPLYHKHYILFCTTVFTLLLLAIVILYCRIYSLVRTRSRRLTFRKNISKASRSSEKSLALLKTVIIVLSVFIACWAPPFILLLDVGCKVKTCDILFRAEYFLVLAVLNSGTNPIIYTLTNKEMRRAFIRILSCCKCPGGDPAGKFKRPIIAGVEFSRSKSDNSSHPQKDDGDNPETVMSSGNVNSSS
Chain of Sphingosine-1-phosphate receptor 1 (Canis lupus familiaris) (W5VNF7 as listed by the source): as the sequence (W5VNF7 whole entry) above
Chain of Voltage-gated inwardly rectifying potassium channel KCNH2 (Q12809 whole entry): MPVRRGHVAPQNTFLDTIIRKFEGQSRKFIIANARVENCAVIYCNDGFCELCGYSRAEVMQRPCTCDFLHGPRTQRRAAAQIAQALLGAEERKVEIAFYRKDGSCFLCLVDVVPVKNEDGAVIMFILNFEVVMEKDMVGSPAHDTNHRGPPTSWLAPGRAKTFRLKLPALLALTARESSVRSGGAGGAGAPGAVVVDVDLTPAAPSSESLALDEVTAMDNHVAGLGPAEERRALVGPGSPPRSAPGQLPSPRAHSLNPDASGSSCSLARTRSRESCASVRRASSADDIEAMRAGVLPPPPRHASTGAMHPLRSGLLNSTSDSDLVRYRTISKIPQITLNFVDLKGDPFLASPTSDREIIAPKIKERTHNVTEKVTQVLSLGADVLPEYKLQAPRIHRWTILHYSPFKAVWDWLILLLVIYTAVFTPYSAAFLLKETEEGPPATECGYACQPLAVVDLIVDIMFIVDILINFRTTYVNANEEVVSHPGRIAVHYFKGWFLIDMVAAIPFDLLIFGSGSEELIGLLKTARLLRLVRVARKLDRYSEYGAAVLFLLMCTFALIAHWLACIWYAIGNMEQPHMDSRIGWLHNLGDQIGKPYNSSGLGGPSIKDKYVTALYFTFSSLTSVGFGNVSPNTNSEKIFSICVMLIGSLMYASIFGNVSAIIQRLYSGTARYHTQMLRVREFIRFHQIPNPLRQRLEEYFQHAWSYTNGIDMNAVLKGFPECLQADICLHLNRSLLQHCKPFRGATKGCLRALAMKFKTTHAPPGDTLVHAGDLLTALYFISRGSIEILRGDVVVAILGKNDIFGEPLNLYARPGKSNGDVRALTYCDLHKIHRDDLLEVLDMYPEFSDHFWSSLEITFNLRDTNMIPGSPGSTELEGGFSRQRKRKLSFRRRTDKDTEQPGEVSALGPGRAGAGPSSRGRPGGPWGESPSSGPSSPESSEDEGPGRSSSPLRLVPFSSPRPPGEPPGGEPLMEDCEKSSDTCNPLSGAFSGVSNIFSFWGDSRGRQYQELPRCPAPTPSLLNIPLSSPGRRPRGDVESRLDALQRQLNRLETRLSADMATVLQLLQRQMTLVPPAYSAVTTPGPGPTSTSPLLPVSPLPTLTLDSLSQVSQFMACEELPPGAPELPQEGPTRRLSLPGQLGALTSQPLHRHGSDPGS
Chain of Sphingosine 1-phosphate receptor 1 (Rattus norvegicus, UniProt P48303) (P48303 whole entry): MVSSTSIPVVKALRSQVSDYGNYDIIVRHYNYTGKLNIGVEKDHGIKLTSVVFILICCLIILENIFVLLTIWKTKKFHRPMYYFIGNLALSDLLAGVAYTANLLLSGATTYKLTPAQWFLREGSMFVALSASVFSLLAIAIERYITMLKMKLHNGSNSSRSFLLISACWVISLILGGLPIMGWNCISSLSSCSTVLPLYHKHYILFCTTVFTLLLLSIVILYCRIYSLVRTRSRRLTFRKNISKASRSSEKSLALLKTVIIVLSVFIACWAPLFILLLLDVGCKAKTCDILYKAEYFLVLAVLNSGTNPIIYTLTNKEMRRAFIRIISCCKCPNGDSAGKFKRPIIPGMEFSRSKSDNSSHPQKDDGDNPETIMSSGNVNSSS
Chain of Sphingosine 1-phosphate receptor 1 (Rattus norvegicus) (P48303 whole entry): as above
Chain of Sphingosine 1-phosphate receptor 3 (Q99500 whole entry): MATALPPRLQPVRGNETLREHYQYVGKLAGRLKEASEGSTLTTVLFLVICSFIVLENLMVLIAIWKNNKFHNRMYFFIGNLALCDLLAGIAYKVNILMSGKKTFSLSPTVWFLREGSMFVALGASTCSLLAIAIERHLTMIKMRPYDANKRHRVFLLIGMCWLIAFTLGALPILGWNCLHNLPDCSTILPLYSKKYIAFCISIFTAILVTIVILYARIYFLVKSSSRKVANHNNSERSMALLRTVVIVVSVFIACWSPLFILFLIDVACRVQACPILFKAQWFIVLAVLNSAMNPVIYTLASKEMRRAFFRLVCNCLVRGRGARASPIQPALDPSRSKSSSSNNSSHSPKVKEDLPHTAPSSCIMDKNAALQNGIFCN

CCCCCCCCc1ccc(CCC(N)(CO)CO)cc1 [FINGOLIMOD]
half-life [1]: 89 h

CC(C)Oc1ccc(COc2ccc3c(c2)c(Cl)c2n3CC[C@@H]2CC(=O)O)cc1C#N
EC50 [2]: 0.63 nM
Activity [3]: Not Active
EC50 [4]: 0.025 nM
Emax [5]: 94%
bioavailability [6]: 76.4%
EC50 [7]: 8600 nM
EC50 [8]: 0.038 nM
EC50 [9]: 47 nM
Emax [10]: 66%
AUC(0-inf) [11]: 4210 ng·h/mL
IC50 (Rattus norvegicus [12]): 0.0104 µg/mL (≈ 0.0237 µM)
EC50 [13]: > 10000 nM
Emax [14]: 96%
IC50 (Cytochrome P450 2C9): 8500 nM
Kp [15]: 0.09
EC50 [16]: 0.05 nM
EC50 [17]: 0.072 nM
Emax [18]: 85%
EC50 [19]: 0.049 nM
EC50 [20]: > 10000 nM
clearance [21]: 3.2 mL/min/kg
Emax [22]: 84%
Vd [23]: 0.9 L/kg
Emax [24]: 104%
Tmax [25]: 4 h
IC50 ([26]; read-out: IC50): 390 nM
Activity (Rattus norvegicus [27]): Non-toxic
Cmax [28]: 618 ng/mL
Emax [29]: 112%
half-life [30]: 3.44 h
Emax [31]: 93%

CCCCCCCCCCCCC/C=C/[C@@H](O)[C@@H](N)COP(=O)(O)O
EC50 [32]: 2.1 nM

CC(C)Oc1ccc(COc2ccc3c(c2)c(Cl)c2n3CC[C@@H]2CC(=O)O)cc1C(F)(F)F
EC50 [2]: 0.62 nM
Activity [3]: Not Active
EC50 [4]: 0.021 nM
Emax [5]: 99%
bioavailability [6]: 56.6%
EC50 [7]: 85 nM
solubility [33]: < 0.001 mg/mL
EC50 [8]: 0.058 nM
EC50 [9]: 19 nM
Cmax [34]: 72200 ng/mL
Emax [10]: 59%
AUC(0-inf) [11]: 6160 ng·h/mL
IC50 (Cytochrome P450 3A4): > 50000 nM
IC50 (Rattus norvegicus [12]): 0.0254 µg/mL (≈ 0.0527 µM)
EC50 [13]: > 10000 nM
Emax [14]: 84%
concentration at 6 days [35]: 352 ng/mL
IC50 (Cytochrome P450 2C9): > 50000 nM
Kp at 6 days [36]: 1.61
Kp [15]: 0.27
EC50 [16]: 0.064 nM
solubility [37]: > 100 mg/mL
IC50 (Cytochrome P450 2C19): > 50000 nM
EC50 [17]: 0.05 nM
Emax [18]: 29%
EC50 [19]: 0.049 nM
EC50 [20]: > 10000 nM
clearance [21]: 1.54 mL/min/kg
IC50 (Cytochrome P450 1A2): > 50000 nM
EC50 [32]: 8.9 nM
Emax [22]: 59%
Vd [23]: 0.831 L/kg
Activity (Mus musculus [38]): Dose-dependent effect
Emax [24]: 95%
Tmax [25]: 4.67 h
IC50 [26]: Not Active
concentration at 6 days [39]: 568 ng/mL
Activity (Rattus norvegicus [27]): Non-toxic
Activity (Mus musculus [40]): inactive
IC50 (Mus musculus [41]): 0.0183 µg/mL (≈ 0.038 µM)
Cmax [28]: 584 ng/mL
Activity (Mus musculus [42]): Active
IC50 (Cytochrome P450 2D6): > 50000 nM
Emax [29]: 112%
half-life [30]: 5.09 h
Emax [31]: 81%
